Assay results pooled from the literature.
HTR2C: 5-hydroxytryptamine receptor 2C (HTR2C, Homo sapiens, UniProt P28335)
murC: UDP-N-acetylmuramate--L-alanine ligase (murC, Escherichia coli K-12, UniProt P17952)
BMP2K: BMP-2-inducible protein kinase (BMP2K, Homo sapiens, UniProt Q9NSY1)
Trypanothione synthetase: Trypanothione synthetase (Trypanosoma cruzi, UniProt Q9GT49)
BRWD3: BRWD3 (Homo sapiens, UniProt Q6RI45)
Grm1: Metabotropic glutamate receptor 1 (Grm1, Rattus norvegicus, UniProt P23385)
MTNR1A: Melatonin receptor type 1A (MTNR1A, Homo sapiens, UniProt P48039)

Structure (SMILES)	target	assay	system	setting	endpoint	result
Oc1cccc(Nc2nc(-c3ccc(F)cc3F)cs2)c1	HTR2C	ligand displacement, radioligand	–	10 µM	inhibition	17.4%
N#Cc1ccc(COc2ccccc2C=NNS(=O)(=O)Cc2ccccc2F)cc1	murC	enzyme activity, inhibitor, absorbance	–	100 µM	remaining activity	59%
Cc1nn(CC(F)(F)F)cc1Nc1ncc(C2CC2)c(NCCCNC(=O)C2CCC2)n1	BMP2K	enzyme activity, inhibitor, radiometric	–	1 µM	remaining activity	73%
O=C(CN1C(=O)Cc2c([nH]c3ccc(Br)cc23)-c2ccc(Cl)cc21)N1CCCCC1	Trypanothione synthetase	enzyme activity, inhibitor, absorbance	–	30 µM	inhibition	7.1%
Cc1ccc(C(=O)Nc2ccc(CN3CCN(C)CC3)c(C(F)(F)F)c2)cc1C#Cc1cnc2cccnn12	Ephrin type-B receptor 6 (EPHB6, Homo sapiens, UniProt O15197)	cell-free assay	–	23.5 nM	remaining signal	85%
C[S+]([O-])c1ccc(-c2nc(-c3ccncc3)c(-c3ccc(F)cc3)[nH]2)cc1 (stereo not shown)	BRWD3	thermal stability, DSF	–	10 µM	ΔTm	0.55 °C
CCCOc1ccc(OC)c(F)c1C(=O)c1ccc(C(=O)N[C@@H]2CNC[C@H]2NC(=O)c2ccc3[nH]ncc3c2)cc1	Rho-associated protein kinase 2 (ROCK2, Homo sapiens, UniProt O75116)	enzyme activity, inhibitor	–	10 µM	remaining activity	3%
NNC(=O)CN1C(=O)Cc2c([nH]c3ccc(Br)cc23)-c2ccc(Cl)cc21	Trypanothione synthetase	enzyme activity, inhibitor, absorbance	–	30 µM	inhibition	10.1%
O=C(Nc1ccc(N2C(=O)c3ccccc3C2=O)c(Cl)c1)c1ncccc1Cl	Grm1	calcium signal, positive allosteric modulator	T-REx-293	–	Emax	77%
N#Cc1ccc(COc2ccccc2C=NNS(=O)(=O)c2ccccc2[N+](=O)[O-])cc1	murC	enzyme activity, inhibitor, absorbance	–	100 µM	remaining activity	95%
CCc1ccc2scc(CCNC(C)=O)c2c1	MTNR1A	β-arrestin recruitment, agonist	CHO-K1	90 min	Emax	75%
COc1cc(NC(C)=O)c(Cl)cc1C(=O)Nc1nccs1	HTR2C	ligand displacement, radioligand	–	10 µM	inhibition	48.8%
FC(F)(F)Oc1cccc(-c2cnc3ccc(-c4ccncc4)nn23)c1	Serine/threonine-protein kinase MRCK gamma (CDC42BPG, Homo sapiens, UniProt Q6DT37)	cell-free assay, competition with immobilised ligand	–	5 µM	remaining binding	18%
Cc1nn(CC(F)(F)F)cc1Nc1ncc(Br)c(NCCc2cnc[nH]2)n1	BMP2K	enzyme activity, inhibitor, radiometric	–	1 µM	remaining activity	47%
N#Cc1ccc(COc2ccccc2C=NNS(=O)(=O)Cc2ccccc2)cc1	murC	enzyme activity, inhibitor, absorbance	–	100 µM	remaining activity	100%
O=C(Nc1cccc(Nc2ncc(Br)c(NCCc3cnc[nH]3)n2)c1)N1CCCC1	BMP2K	enzyme activity, inhibitor, radiometric	–	1 µM	remaining activity	2%
COc1cc2c(CCNC(C)=O)c(I)[nH]c2cc1[N+](=O)[O-]	MTNR1A	GTPγS binding, agonist, radiometric	–	cell membranes	Emax	72%
NS(=O)(=O)c1ccc(CNc2nc(Nc3cccc(NC(=O)N4CCCC4)c3)ncc2C2CC2)cc1	BMP2K	enzyme activity, inhibitor, radiometric	–	1 µM	remaining activity	64%
NCCCCNC(=O)CN1C(=O)Cc2c([nH]c3ccc(Br)cc23)-c2ccc(Cl)cc21	Trypanothione synthetase	enzyme activity, inhibitor, absorbance	–	30 µM	inhibition	6.7%

Structure (SMILES)	target	assay	system	setting	endpoint	result
O=C(Nc1ccc(C=NNS(=O)(=O)c2ccc3ccccc3c2)cc1)c1ccc([N+](=O)[O-])cc1	murC	enzyme activity, inhibitor, absorbance	–	50 µM	remaining activity	71%
Nc1ncnc2occ(-c3ccc(NC(=O)Nc4cc(C(F)(F)F)ccc4F)cc3)c12	Receptor-type tyrosine-protein kinase FLT3 (FLT3, Homo sapiens, UniProt P36888, N841I)	cell-free assay, inhibitor	–	20 µM	remaining signal	0.75%
COc1ccc2c(c1)C(CNC(N)=O)Cc1ccccc1C2 (stereo not shown)	MTNR1A	GTPγS binding, agonist, radiometric	–	cell membranes	Emax	8%
O=C(Cc1ccc2c(c1)OCO2)Oc1ccccc1C=NNS(=O)(=O)c1ccc2ccccc2c1	murC	enzyme activity, inhibitor, absorbance	–	100 µM	remaining activity	57%
COc1cc(I)c2[nH]cc(CCNC(C)=O)c2c1	MTNR1A	GTPγS binding, agonist, radiometric	–	cell membranes	Emax	39%
Cc1nn(CC(F)(F)F)cc1Nc1ncc(Br)c(NCc2ccc(S(N)(=O)=O)cc2)n1	BMP2K	enzyme activity, inhibitor, radiometric	–	1 µM	remaining activity	30%
Cc1cccnc1C(=O)Nc1ccc(N2C(=O)c3ccccc3C2=O)c(Cl)c1	Grm1	calcium signal, positive allosteric modulator	T-REx-293	–	Emax	109%
CNC(=O)CN1C(=O)Cc2c([nH]c3ccc(Br)cc23)-c2ccc(Cl)cc21	Trypanothione synthetase	enzyme activity, inhibitor, absorbance	–	30 µM	inhibition	22.8%
Cc1nn(CC(F)(F)F)cc1Nc1ncc(Br)c(NCCCNC(=O)C2CCC2)n1	BMP2K	enzyme activity, inhibitor, radiometric	–	1 µM	remaining activity	19%
COc1cc2c(CCNC(C)=O)c[nH]c2cc1I	MTNR1A	cAMP, agonist, TR-FRET	CHO-K1	20 min	Emax	98%
Cc1cnc(Nc2ccc(OCCN3CCCC3)cc2)nc1Nc1cccc(S(=O)(=O)NC(C)(C)C)c1	BRWD3	thermal stability, DSF	–	10 µM	ΔTm	0.58 °C
COc1ccc2ncn(CCNC(C)=O)c2c1	MTNR1A	β-arrestin recruitment, agonist	CHO-K1	90 min	Emax	92%
Cc1cc2c(cc1N1C(=O)c3cccc4c(Cl)ccc(c34)C1=O)n(C)c(=O)n2C	BRWD3	thermal stability, DSF	–	10 µM	ΔTm	-0.5 °C
CN(C)C1CCN(CC#Cc2nn(C3CCCC3)c3nc(NCc4ccccc4)ncc23)C1 (stereo not shown)	Testis-specific serine/threonine-protein kinase 1 (TSSK1B, Homo sapiens, UniProt Q9BXA7)	enzyme activity, inhibitor, FRET	–	1 µM	inhibition	-2%
Cc1nn(CC(F)(F)F)cc1Nc1ncc(C2CC2)c(NCCc2c[nH]cn2)n1	BMP2K	enzyme activity, inhibitor, radiometric	–	1 µM	remaining activity	96%
O=C(c1ccc(Cl)cc1)N(Cc1ccccc1)C1CCCCC1	HTR2C	ligand displacement, radioligand	–	10 µM	inhibition	-5.5%
COc1ccc2[nH]cc(CCNC(C)=O)c2c1I	MTNR1A	β-arrestin recruitment, agonist	CHO-K1	90 min	Emax	91%
CCN(Cc1ccccc1C(F)(F)F)C(=O)C1CCN(S(=O)(=O)c2ccc3[nH]ncc3c2)CC1	B2 bradykinin receptor (BDKRB2, Homo sapiens, UniProt P30411)	ligand displacement, radioligand	–	10 µM	inhibition	11%
